Here are results for six molecules from paper PMC5125728 (Cell reports, 2016).

Where no end group is shown, it is not given here. Me2 = dimethyl (dimethyl-lysine)

For experiment [1], the target named is PHF20 PHD finger (aa 651-699), wild type (human) (UniProt Q9BVI0). The experiment in a line: other fluorescence titration.
Experiment [2] deals with PHF20 PHD finger E662D (human) (UniProt Q9BVI0). The experiment in a line: other fluorescence titration.
The target of the next experiment is T1, PHF20 PHD finger (WT) (Homo sapiens, UniProt Q9BVI0).
T1 sequence (Q9BVI0 651-699): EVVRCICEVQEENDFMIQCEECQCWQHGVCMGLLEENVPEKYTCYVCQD
Description: Tryptophan fluorescence binding of histone peptides to WT PHF20 PHD finger. The essentials: (§1)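 The PHF20 PHD (aa 651–699, GST cleaved; mutants by site-directed mutagenesis) was in PBS pH 6.8 with 10 mM DTT at room temperature. Histone peptide was increased progressively. Excitation was at 280 nm and emission was scanned 310–405 nm (0.5-nm steps, 1-s integration, three scans averaged). Kd came from a nonlinear least-squares fit of intensity change, averaged over three separate experiments, with SD between runs.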

Experiment [3] deals with T2, E662D mutant of PHF20-PHD (Homo sapiens, UniProt Q9BVI0, E662D).
T2 sequence (Q9BVI0 651-699 E662D): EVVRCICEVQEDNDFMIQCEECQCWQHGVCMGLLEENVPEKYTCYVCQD
Description: Tryptophan fluorescence binding of histone peptides to E662D mutant of PHF20 PHD. The essentials: as §1

The test system of the next experiment is GST-PHF20 PHD. Description: Biotinylated histone peptide pull-down with GST-PHF20 PHD, western blot. To be noted: 1 μg biotinylated peptide, 1 μg GST-PHF20 PHD, 50 mM Tris-HCl pH 7.5, 250 mM NaCl, 0.1% NP-40, overnight, streptavidin beads. The class given is binding, human. On the technique in general: In western blotting, separated proteins are transferred to a membrane and probed.

The subject of experiment [4] is E662K mutant of PHF20 PHD finger. Description: NMR and tryptophan fluorescence binding, E662K mutant of PHF20 PHD. Details: species or system human. The note with it: E662K folded, soluble, stable protein; Figures 4C and 4E. The essentials: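 GST-tagged PHF20 PHD (aa 651–699), wild-type or point mutant made by site-directed mutagenesis, was expressed in E. coli Rosetta-2(DE3)pLysS in 15NH4Cl minimal medium with 150 μM ZnCl2, then GST-cleaved. 1H,15N HSQC spectra were collected at 298K (600/500 MHz) as 12-mer histone tail peptides were added stepwise. Shift changes were normalized as √(ΔδH²+(ΔδN/5)²); Kd came from a nonlinear least-squares fit.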

The target in experiment [5] is T3, PHF20 PHD finger (residues 646-699) (human, UniProt Q9BVI0 646-699).
T3 sequence (looked up): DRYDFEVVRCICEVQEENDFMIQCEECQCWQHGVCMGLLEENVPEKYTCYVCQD
The experiment in a line: NMR structure.

Another experiment concerns the target T4, PHF20 PHD finger P689L (human, UniProt Q9BVI0 651-699, P689L).
T4 chain (looked up): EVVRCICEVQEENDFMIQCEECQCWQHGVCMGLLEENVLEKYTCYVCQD
Description: NMR titration.

A further experiment deals with T5, PHF20 PHD finger F665V (human, UniProt Q9BVI0 651-699, F665V).
T5 chain (looked up): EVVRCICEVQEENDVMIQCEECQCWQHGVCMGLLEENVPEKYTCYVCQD
Description: NMR titration.

Another experiment has as its target T6, PHF20 PHD finger R654H (human, UniProt Q9BVI0 651-699, R654H).
T6 chain (looked up): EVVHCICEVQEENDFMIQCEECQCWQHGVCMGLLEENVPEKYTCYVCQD
Description: NMR titration.

The next experiment has as its target T7, PHF20 Tudor2 (aa 58-148) (human, UniProt Q9BVI0 58-148).
T7 sequence (looked up): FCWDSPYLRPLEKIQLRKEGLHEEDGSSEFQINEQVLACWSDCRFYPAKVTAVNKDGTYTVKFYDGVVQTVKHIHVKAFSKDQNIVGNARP
Description: NMR titration.

Another experiment addresses T8, PHF20 PHD finger E662D (human, UniProt Q9BVI0 651-699, E662D).
T8 chain (looked up): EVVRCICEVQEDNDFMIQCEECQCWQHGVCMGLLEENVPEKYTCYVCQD
Description: other fluorescence titration.

Experiment [6] deals with T9, PHF20 PHD finger (aa 651-699), wild type (human, UniProt Q9BVI0 651-699).
T9 chain (looked up): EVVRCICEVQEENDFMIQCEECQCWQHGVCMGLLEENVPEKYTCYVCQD
The experiment in a line: other fluorescence titration.

The term Kd denotes the concentration at which binding is half-saturated. Low values mean tighter binding, high ones weaker binding.

Take H3K4me0 peptide (12-mer): the fold weaker than H3K4me2 in experiment [1] stood at 20 fold.

H3K4me1 peptide (12-mer) had a fold weaker than H3K4me2 in experiment [1] of 14 fold.

On to H3K4me3 peptide (12-mer), for which the fold weaker than H3K4me2 in experiment [1] turned out to be 6 fold. In experiment [2], the Kd was found to be 3.7 µM.

In the case of `C[C@H](N)C(=O)N[C@@H](CCCNC(=N)N)C(=O)N[C@H](C(=O)N[C@@H](CCCCN(C)C)C(=O)N[C@@H](CCC(N)=O)C(=O)N[C@H](C(=O)N[C@@H](C)C(=O)N[C@@H](CCCNC(=N)N)C(=O)N[C@@H](CCCCN)C(=O)N[C@@H](CO)C(=O)N[C@H](C(N)=O)[C@@H](C)O)[C@@H](C)O)[C@@H](C)O` [H3K4me2], the dissociation constant (Kd) (on PHF20 PHD finger (WT); in [3]) was 3.6 µM each time. Moreover, the “binding in peptide pull-down” value in the experiment on GST-PHF20 PHD was “binds”. For the same molecule, the “interaction with E662K mutant” value in [4] is recorded as “completely abrogated interaction”.

Turning to ARTK(Me2)QTARKST-NH2 [11-residue C-terminally amidated H3K4me2 peptide], the binding result in [5] is reported as “binds”.

Turning to ARTK(Me2)QTARKSTG (peptide, UniProt P68431 2-13, looked up) [H3K4me2 peptide (aa 1-12)], the “fold decrease of binding compared with WT” value in the experiment with PHF20 PHD finger P689L is roughly 17 fold; with PHF20 PHD finger F665V it was roughly 9 fold; with PHF20 PHD finger R654H, roughly 8 fold. In addition, the Kd was roughly 1000 µM with PHF20 Tudor2 (aa 58-148), 3.6 µM in the experiment with PHF20 PHD finger E662D and 3.6 µM in experiment [6].
